Data taken from ChEMBL document CHEMBL1138191, “Synthesis, pharmacological evaluation, and molecular modeling studies of novel peptidic CAAX analogues as farnesyl-protein-transferase inhibitors” (J Med Chem, 2006).
pIC50: −log10 of the molar value. Active and inactive are the calls of the source. The calls are words filed in the database; no cut-off is given here.

Experiments:
FRTL-5 = experiment: Antiproliferative activity against FRTL5 cell line; type: functional, cell-based; details: Rattus norvegicus
How it was run: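 FRTL-5 rat thyroid cells were grown in Coon's modified Ham F12 with 5% calf serum plus six hormones, including TSH 1 × 10^-10 M. Cells were seeded at ~10% confluency and attached for 24 h. Compounds in DMSO were applied for 24 h at 37 °C in 5% CO2, then washed out, followed by 48 h culture. SRB read-out, %T/C; IC50 from dose/effect curve; vehicle controls.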

T47D = experiment: Antiproliferative activity against T47D cell line; type: functional, cell-based; details: Homo sapiens
How it was run: (§1)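 Monolayers in RPMI-1640 with 10% FBS, seeded ~10% confluent and allowed 24 h recovery. Compounds in DMSO at varying concentrations for 24 h (37 °C, 5% CO2), then washout and 48 h further growth. Viability by sulforhodamine B; %T/C relative to vehicle-treated controls; 50% growth-inhibitory concentration taken from dose/effect curve.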

[1] = Inhibitory activity against farnesyl transferase
NIH3T3 = experiment: Antiproliferative activity against NIH3T3 cell line; type: functional, cell-based; details: Mus musculus
How it was run: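 NIH3T3 fibroblasts were grown in DMEM with 10% calf serum and seeded at ~10% confluency with 24 h attachment. A range of compound concentrations in DMSO was applied for 24 h at 37 °C in 5% CO2, then washed off, followed by 48 h further incubation. Growth by sulforhodamine B; %T/C versus vehicle; IC50 from dose/effect curve.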

MDA-MB-231 = experiment: Antiproliferative activity against MDA-MB-231 cell line; type: functional, cell-based; details: Homo sapiens; how it was run: as §1
LoVo = experiment: Antiproliferative activity against LoVo cell line; type: functional, cell-based; details: Homo sapiens; how it was run: as §1
MCF7 = experiment: Antiproliferative activity against MCF7 cell line; type: functional, cell-based; details: Homo sapiens; how it was run: as §1
MCF10 = experiment: Antiproliferative activity against MCF10 cell line; type: functional, cell-based; details: Homo sapiens

Row | SMILES | Activity (FRTL-5) | Activity (T47D) | pIC50 [1] | Activity (NIH3T3) | Activity (MDA-MB-231) | Activity (LoVo) | Activity (MCF7) | Activity (MCF10) | pIC50 (T47D) | pIC50 (MDA-MB-231) | pIC50 (LoVo) | pIC50 (MCF7)
1 | CSCC[C@H](NC(=O)[C@@H](Cc1ccc(C)cc1C)NC(=O)[C@@H](NC(=O)[C@@H](N)CS)C(C)C)C(=O)O | inactive | inactive | 5.37 | inactive | inactive | inactive | inactive | inactive |  |  |  | 
2 | CSCC[C@H](NC(=O)[C@H](Cc1cc(C)c(O)cc1C)NC(=O)[C@@H](NC(=O)[C@@H](N)CS)C(C)C)C(=O)O | inactive | inactive | 5.60 | inactive | inactive | inactive | inactive | inactive |  |  |  | 
3 | CSCC[C@H](NC(=O)[C@H](Cc1cc(C)c(O)cc1C)NC(=O)[C@@H](NC(=O)[C@H](CS)NC=O)C(C)C)C(=O)O |  |  | 5.26 |  |  |  |  |  |  |  |  | 
4 | CSCC[C@H](NC(=O)[C@H](Cc1ccc(O)c(C)c1C)NC(=O)[C@@H](NC(=O)[C@@H](N)CS)C(C)C)C(=O)O | inactive | inactive | 7.00 | inactive | inactive | inactive | inactive | inactive |  |  |  | 
5 | COC(=O)[C@H](CCSC)NC(=O)[C@H](Cc1ccc(O)c(C)c1C)NC(=O)[C@@H](NC(=O)[C@@H](N)CS)C(C)C |  |  | 4.69 |  |  |  |  |  | 4.05 | 4.08 | 5.04 | 4.19
6 | CSCC[C@H](NC(=O)[C@H](Cc1ccc(O)c(C)c1C)NC(=O)[C@@H](NC(=O)[C@H](CS)NC=O)C(C)C)C(=O)O |  |  | 4.99 |  |  |  |  |  | 4.00 | 4.00 |  | 
7 | COC(=O)[C@H](CCSC)NC(=O)[C@@H](Cc1ccc(O)c(C)c1C)NC(=O)[C@@H](NC(=O)[C@@H](N)CS)C(C)C | inactive | inactive | 4.15 | inactive | inactive | inactive | inactive | inactive |  |  |  | 
8 | CSCC[C@H](NC(=O)[C@@H](Cc1ccc(O)cc1C)NC(=O)[C@@H](NC(=O)[C@@H](N)CS)C(C)C)C(=O)O | inactive | inactive | 4.94 | inactive | inactive | inactive | inactive | inactive |  |  |  | 
9 | CSCC[C@H](NC(=O)[C@@H](Cc1ccc(O)c(C)c1C)NC(=O)[C@@H](NC(=O)[C@@H](N)CS)C(C)C)C(=O)O | inactive | inactive | 5.37 | inactive | inactive | inactive | inactive | inactive |  |  |  | 
10 | CSCC[C@H](NC(=O)[C@H](Cc1ccc(C)cc1C)NC(=O)[C@@H](NC(=O)[C@@H](N)CS)C(C)C)C(=O)O | inactive | inactive | 5.66 | inactive | inactive | inactive | inactive | inactive |  |  |  | 
11 | CSCC[C@H](NC(=O)[C@@H](Cc1cc(C)c(O)cc1C)NC(=O)[C@@H](NC(=O)[C@@H](N)CS)C(C)C)C(=O)O | inactive | inactive | 4.98 | inactive | inactive | inactive | inactive | inactive |  |  |  | 
12 | CSCC[C@H](NC(=O)[C@H](Cc1ccc(O)cc1C)NC(=O)[C@@H](NC(=O)[C@@H](N)CS)C(C)C)C(=O)O | inactive | inactive | 5.37 | inactive | inactive | inactive | inactive | inactive |  |  |  | 
13 | CSCC[C@H](NC(=O)[C@@H](Cc1cc(C)c(O)cc1C)NC(=O)[C@@H](NC(=O)[C@H](CS)NC=O)C(C)C)C(=O)O |  |  | 4.99 |  |  |  |  |  |  |  |  | 
14 | CSCC[C@H](NC(=O)[C@H]1CC2CCCCC2N1C(=O)[C@@H](NC(=O)[C@@H](N)CS)C(C)C)C(=O)O (stereo not given in full) | inactive | inactive | 6.00 | inactive | inactive | inactive | inactive | inactive |  |  |  | 
